Values after ≈ are worked out from the molar mass of the structure shown.
Experiments:
Type in all cases: functional
Pichia kudriavzevii [1] = test: Antifungal activity against Candida krusei E28 after 48 hrs by microbroth dilution method; details: E28, 48 h
Klebsiella pneumoniae [2] = test: Antibacterial activity against ESBL-positive Klebsiella pneumoniae J 14368/08 after 48 hrs by microbroth dilution method; details: J 14368/08, 48 h
Method in brief: (§1)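 Microbroth dilution modified per M07-A07 in Mueller-Hinton broth, pH 7.4 (±0.2). Inoculum in sterile water adjusted to 0.5 McFarland. MIC taken as growth reduction of at least 90% (IC90) versus control, read visually and at 540 nm after 24 and 48 h incubation in the dark.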

[3] = system: Staphylococcus epidermidis; test: Antibacterial activity against Staphylococcus epidermidis H 6966/08 after 24 hrs by microbroth dilution method; details: H 6966/08, 24 h; method in brief: as §1
Candida tropicalis [4] = test: Antifungal activity against Candida tropicalis 156 after 48 hrs by microbroth dilution method; details: Candida tropicalis, 156, 48 h
Klebsiella pneumoniae [5] = test: Antibacterial activity against ESBL-positive Klebsiella pneumoniae J 14368/08 after 24 hrs by microbroth dilution method; details: J 14368/08, 24 h; method in brief: as §1
Nakaseomyces glabratus [6] = test: Antifungal activity against Candida glabrata 20/I after 24 hrs by microbroth dilution method
Lichtheimia corymbifera [7] = test: Antifungal activity against Absidia corymbifera 272 after 48 hrs by microbroth dilution method; details: Lichtheimia corymbifera, 272, 48 h
[8] = system: Staphylococcus epidermidis; test: Antibacterial activity against Staphylococcus epidermidis H 6966/08 after 48 hrs by microbroth dilution method; details: H 6966/08, 48 h; method in brief: as §1
[9] = system: Trichophyton mentagrophytes; test: Antifungal activity against Trichophyton mentagrophytes 445 after 72 hrs by microbroth dilution method; details: Trichophyton mentagrophytes, 445, 72 h
Lichtheimia corymbifera [10] = test: Antifungal activity against Absidia corymbifera 272 after 24 hrs by microbroth dilution method; details: Lichtheimia corymbifera, 272, 24 h
Candida albicans [11] = test: Antifungal activity against Candida albicans ATCC 44859 after 24 hrs by microbroth dilution method; details: ATCC 44859, 24 h
Candida albicans [12] = test: Antifungal activity against Candida albicans ATCC 44859 after 48 hrs by microbroth dilution method; details: ATCC 44859, 48 h
Trichosporon asahii [13] = test: Antifungal activity against Trichosporon asahii 1188 after 48 hrs by microbroth dilution method; details: Trichosporon asahii, 1188, 48 h
Pichia kudriavzevii [14] = test: Antifungal activity against Candida krusei E28 after 24 hrs by microbroth dilution method; details: E28, 24 h
Staphylococcus aureus [15] = test: Antibacterial activity against methicillin-resistant Staphylococcus aureus H 5996/08 after 48 hrs by microbroth dilution method; details: H 5996/08, 48 h
Method in brief: (§2)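 Microdilution broth method modified after M07-A07 in Mueller-Hinton broth adjusted to pH 7.4 (±0.2). Inoculum prepared in sterile water to 0.5 McFarland (1.5 × 10^8 CFU/mL). MIC taken as growth reduction versus control (IC95 per table header), read visually and spectrophotometrically at 540 nm after 24 and 48 h incubation in the dark.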

Candida tropicalis [16] = test: Antifungal activity against Candida tropicalis 156 after 24 hrs by microbroth dilution method; details: Candida tropicalis, 156, 24 h
[17] = system: Trichophyton mentagrophytes; test: Antifungal activity against Trichophyton mentagrophytes 445 after 120 hrs by microbroth dilution method; details: Trichophyton mentagrophytes, 445, 120 h
Escherichia coli [18] = test: Antibacterial activity against Escherichia coli CCM 4517 after 48 hrs by microbroth dilution method; details: CCM 4517, 48 h; method in brief: as §1
Escherichia coli [19] = test: Antibacterial activity against Escherichia coli CCM 4517 after 24 hrs by microbroth dilution method; details: CCM 4517, 24 h; method in brief: as §1
Trichosporon asahii [20] = test: Antifungal activity against Trichosporon asahii 1188 after 24 hrs by microbroth dilution method; details: Trichosporon asahii, 1188, 24 h
Staphylococcus aureus [21] = test: Antibacterial activity against methicillin-resistant Staphylococcus aureus H 5996/08 after 24 hrs by microbroth dilution method; details: H 5996/08, 24 h; method in brief: as §2
Enterococcus sp. [22] = test: Antibacterial activity against Enterococcus sp. J 14365/08 after 48 hrs by microbroth dilution method; details: J 14365/08, 48 h; method in brief: as §1
Staphylococcus aureus [23] = test: Antibacterial activity against Staphylococcus aureus CCM 4516/08 after 48 hrs by microbroth dilution method; details: CCM 4516/08, 48 h; method in brief: as §2
Enterococcus sp. [24] = test: Antibacterial activity against Enterococcus sp. J 14365/08 after 24 hrs by microbroth dilution method; details: J 14365/08, 24 h; method in brief: as §1
Nakaseomyces glabratus [25] = test: Antifungal activity against Candida glabrata 20/I after 48 hrs by microbroth dilution method
Klebsiella pneumoniae [26] = test: Antibacterial activity against Klebsiella pneumoniae D 11750/08 after 48 hrs by microbroth dilution method; details: D 11750/08, 48 h; method in brief: as §1
Klebsiella pneumoniae [27] = test: Antibacterial activity against Klebsiella pneumoniae D 11750/08 after 24 hrs by microbroth dilution method; details: D 11750/08, 24 h; method in brief: as §1
Staphylococcus aureus [28] = test: Antibacterial activity against Staphylococcus aureus CCM 4516/08 after 24 hrs by microbroth dilution method; details: CCM 4516/08, 24 h; method in brief: as §1

| Structure (SMILES) | MIC (Pichia kudriavzevii [1]) [µM] | MIC (Klebsiella pneumoniae [2]) [µM] | MIC [3] [µM] | MIC (Candida tropicalis [4]) [µM] | MIC (Klebsiella pneumoniae [5]) [µM] | MIC (Nakaseomyces glabratus [6]) [µM] | MIC (Lichtheimia corymbifera [7]) [µM] | MIC [8] [µM] | MIC [9] [µM] | MIC (Lichtheimia corymbifera [10]) [µM] | MIC (Candida albicans [11]) [µM] | MIC (Candida albicans [12]) [µM] | MIC (Trichosporon asahii [13]) [µM] | MIC (Pichia kudriavzevii [14]) [µM] | MIC (Staphylococcus aureus [15]) [µM] | MIC (Candida tropicalis [16]) [µM] | MIC [17] [µM] | MIC (Escherichia coli [18]) [µM] | MIC (Escherichia coli [19]) [µM] | MIC (Trichosporon asahii [20]) [µM] | also measured |
| --- | --- | --- | --- | --- | --- | --- | --- | --- | --- | --- | --- | --- | --- | --- | --- | --- | --- | --- | --- | --- | --- |
| O=C(NC1CCCCC1)Oc1ccccc1C(=O)Nc1ccccc1 | > 500 | > 500 | 500 (≈ 169 µg/mL) | > 500 | > 500 | > 500 | > 500 | 500 (≈ 169 µg/mL) | > 500 | > 500 | > 500 | > 500 | > 500 | > 500 | 500 (≈ 169 µg/mL) | > 500 | > 500 | > 500 | > 500 | > 500 | MIC (Staphylococcus aureus [21]): 500 µM (≈ 169 µg/mL); MIC (Enterococcus sp. [22]): 500 µM (≈ 169 µg/mL); MIC (Staphylococcus aureus [23]): 250 µM (≈ 84.6 µg/mL); MIC (Enterococcus sp. [24]): 500 µM (≈ 169 µg/mL); MIC (Nakaseomyces glabratus [25]): > 500 µM; MIC (Klebsiella pneumoniae [26]): > 500 µM; MIC (Klebsiella pneumoniae [27]): > 500 µM; MIC (Staphylococcus aureus [28]): 250 µM (≈ 84.6 µg/mL) |
| O=C(Nc1ccccc1)Oc1ccccc1C(=O)Nc1ccccc1 | > 500 | > 500 | 500 (≈ 166 µg/mL) | > 500 | > 500 | > 500 | > 500 | 500 (≈ 166 µg/mL) | 125 (≈ 41.5 µg/mL) | > 500 | > 500 | > 500 | > 500 | > 500 | 500 (≈ 166 µg/mL) | > 500 | 125 (≈ 41.5 µg/mL) | > 500 | > 500 | > 500 | MIC (Staphylococcus aureus [21]): 500 µM (≈ 166 µg/mL); MIC (Enterococcus sp. [22]): > 500 µM; MIC (Staphylococcus aureus [23]): 500 µM (≈ 166 µg/mL); MIC (Enterococcus sp. [24]): > 500 µM; MIC (Nakaseomyces glabratus [25]): > 500 µM; MIC (Klebsiella pneumoniae [26]): > 500 µM; MIC (Klebsiella pneumoniae [27]): > 500 µM; MIC (Staphylococcus aureus [28]): 500 µM (≈ 166 µg/mL) |
| O=C(NCc1ccccc1)Oc1ccccc1C(=O)Nc1ccccc1 | 125 (≈ 43.3 µg/mL) | > 500 | 500 (≈ 173 µg/mL) | 125 (≈ 43.3 µg/mL) | > 500 | 250 (≈ 86.6 µg/mL) | > 500 | 500 (≈ 173 µg/mL) | 15.6 (≈ 5.41 µg/mL) | > 500 | 125 (≈ 43.3 µg/mL) | 125 (≈ 43.3 µg/mL) | 125 (≈ 43.3 µg/mL) | 125 (≈ 43.3 µg/mL) | 500 (≈ 173 µg/mL) | 125 (≈ 43.3 µg/mL) | 15.6 (≈ 5.41 µg/mL) | > 500 | > 500 | 125 (≈ 43.3 µg/mL) | MIC (Staphylococcus aureus [21]): 500 µM (≈ 173 µg/mL); MIC (Enterococcus sp. [22]): > 500 µM; MIC (Staphylococcus aureus [23]): 250 µM (≈ 86.6 µg/mL); MIC (Enterococcus sp. [24]): > 500 µM; MIC (Nakaseomyces glabratus [25]): 250 µM (≈ 86.6 µg/mL); MIC (Klebsiella pneumoniae [26]): > 500 µM; MIC (Klebsiella pneumoniae [27]): > 500 µM; MIC (Staphylococcus aureus [28]): 250 µM (≈ 86.6 µg/mL) |
| O=C(NCCc1ccccc1)Oc1ccccc1C(=O)Nc1ccccc1 | 125 (≈ 45.1 µg/mL) | > 500 | 125 (≈ 45.1 µg/mL) | > 500 | > 500 | 250 (≈ 90.1 µg/mL) | > 500 | 125 (≈ 45.1 µg/mL) | 62.5 (≈ 22.5 µg/mL) | > 500 | > 500 | > 500 | > 500 | 125 (≈ 45.1 µg/mL) | 125 (≈ 45.1 µg/mL) | > 500 | 62.5 (≈ 22.5 µg/mL) | > 500 | > 500 | > 500 | MIC (Staphylococcus aureus [21]): 125 µM (≈ 45.1 µg/mL); MIC (Enterococcus sp. [22]): > 500 µM; MIC (Staphylococcus aureus [23]): 125 µM (≈ 45.1 µg/mL); MIC (Enterococcus sp. [24]): > 500 µM; MIC (Nakaseomyces glabratus [25]): 250 µM (≈ 90.1 µg/mL); MIC (Klebsiella pneumoniae [26]): > 500 µM; MIC (Klebsiella pneumoniae [27]): > 500 µM; MIC (Staphylococcus aureus [28]): 125 µM (≈ 45.1 µg/mL) |
